Assay results reported in ChEMBL document CHEMBL1926550, “Synthesis and antibacterial activity of naphthyridone derivatives containing mono/difluoro-methyloxime pyrrolidine scaffolds” (2012).
Values after ≈ are worked out from the molar mass of the structure shown.

Assays:
Type in all cases: functional
Escherichia coli [1] = assay: Antibacterial activity against Escherichia coli 10-1 after 18 hrs by two fold serial dilution method; conditions: 10-1, 18 h
Outline: (§1)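 Agar two-fold serial dilution in melted Mueller-Hinton agar, final concentrations 128 down to 0.008 μg/mL. Plates inoculated with 10⁴ cfu and incubated at 35 °C for 18 h. MIC taken as the lowest concentration giving no visible growth on the plate.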

Escherichia coli [2] = assay: Antibacterial activity against Escherichia coli 10-2 after 18 hrs by two fold serial dilution method; conditions: 10-2, 18 h; outline: as §1
Escherichia coli [3] = assay: Antibacterial activity against Escherichia coli 10-3 after 18 hrs by two fold serial dilution method; conditions: 10-3, 18 h; outline: as §1
Klebsiella pneumoniae [4] = assay: Antibacterial activity against Klebsiella pneumoniae 09-2 after 18 hrs by two fold serial dilution method; conditions: 09-2, 18 h; outline: as §1
Klebsiella pneumoniae [5] = assay: Antibacterial activity against Klebsiella pneumoniae 10-1 after 18 hrs by two fold serial dilution method; conditions: 10-1, 18 h; outline: as §1
Klebsiella pneumoniae [6] = assay: Antibacterial activity against Klebsiella pneumoniae 10-3 after 18 hrs by two fold serial dilution method; conditions: 10-3, 18 h; outline: as §1
Pseudomonas aeruginosa [7] = assay: Antibacterial activity against Pseudomonas aeruginosa ATCC 27853 after 18 hrs by two fold serial dilution method; conditions: ATCC 27853, 18 h; outline: as §1
Pseudomonas aeruginosa [8] = assay: Antibacterial activity against Pseudomonas aeruginosa 10-1 after 18 hrs by two fold serial dilution method; conditions: 10-1, 18 h; outline: as §1
Pseudomonas aeruginosa [9] = assay: Antibacterial activity against Pseudomonas aeruginosa 10-2 after 18 hrs by two fold serial dilution method; conditions: 10-2, 18 h; outline: as §1
Pseudomonas aeruginosa [10] = assay: Antibacterial activity against Pseudomonas aeruginosa 10-3 after 18 hrs by two fold serial dilution method; conditions: 10-3, 18 h; outline: as §1
[11] = tested on: Staphylococcus epidermidis; assay: Antibacterial activity against methicillin-resistant Staphylococcus epidermidis 10-4 after 18 hrs by two fold serial dilution method; conditions: 10-4, 18 h
Outline: (§2)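 Agar two-fold serial dilution in melted Mueller-Hinton agar, 128 to 0.008 μg/mL. Plates inoculated with 10⁴ cfu, incubated 35 °C for 18 h. MIC taken as lowest concentration giving no visible growth on the plate.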

Staphylococcus aureus [12] = assay: Antibacterial activity against methicillin-resistant Staphylococcus aureus 10-2 infected KM mouse systemic infection model assessed as decrease in mouse mortality administered orally twice after 1 and 4 hrs post infection measured up to 7 days; conditions: 10-2, po
Outline: (§3)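 Strains grown on MH agar at 35 °C for 18 h, suspended in gastric mucin. Male KM mice (19–21 g), groups of 10, infected intraperitoneally with 0.5 mL at 5–10× MLD. Four oral dose levels per drug at 1 and 4 h post infection. Mortality followed 7 days; ED50 with 95% confidence limits by Bliss method.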

[13] = tested on: Staphylococcus epidermidis; assay: Antibacterial activity against methicillin-resistant Staphylococcus epidermidis 10-4 infected KM mouse systemic infection model assessed as decrease in mouse mortality administered orally twice after 1 and 4 hrs post infection measured up to 7 days; conditions: 10-4, po; outline: as §3
Escherichia coli [14] = assay: Antibacterial activity against Escherichia coli 10-2 infected KM mouse systemic infection model assessed as decrease in mouse mortality administered orally twice after 1 and 4 hrs post infection measured up to 7 days; conditions: 10-2, po; outline: as §3
Klebsiella pneumoniae [15] = assay: Antibacterial activity against Klebsiella pneumoniae 10-3 infected KM mouse systemic infection model assessed as decrease in mouse mortality administered orally twice after 1 and 4 hrs post infection measured up to 7 days; conditions: 10-3, po; outline: as §3
Pseudomonas aeruginosa [16] = assay: Antibacterial activity against Pseudomonas aeruginosa 10-1 infected KM mouse systemic infection model assessed as decrease in mouse mortality administered orally twice after 1 and 4 hrs post infection measured up to 7 days; conditions: 10-1, po; outline: as §3
Enterococcus faecium [17] = assay: Antibacterial activity against Enterococcus faecium 09-1 after 18 hrs by two fold serial dilution method; conditions: 09-1, 18 h; outline: as §1
Staphylococcus aureus [18] = assay: Antibacterial activity against Staphylococcus aureus ATCC 25923 after 18 hrs by two fold serial dilution method; conditions: ATCC 25923, 18 h; outline: as §1
Staphylococcus aureus [19] = assay: Antibacterial activity against methicillin-resistant Staphylococcus aureus 10-1 after 18 hrs by two fold serial dilution method; conditions: 10-1, 18 h; outline: as §2
Staphylococcus aureus [20] = assay: Antibacterial activity against methicillin-resistant Staphylococcus aureus 10-2 after 18 hrs by two fold serial dilution method; conditions: 10-2, 18 h; outline: as §2
Staphylococcus aureus [21] = assay: Antibacterial activity against methicillin-resistant Staphylococcus aureus 10-3 after 18 hrs by two fold serial dilution method; conditions: 10-3, 18 h; outline: as §2
Staphylococcus aureus [22] = assay: Antibacterial activity against methicillin-resistant Staphylococcus aureus 10-4 after 18 hrs by two fold serial dilution method; conditions: 10-4, 18 h; outline: as §2
Staphylococcus aureus [23] = assay: Antibacterial activity against methicillin-sensitive Staphylococcus aureus 10-1 after 18 hrs by two fold serial dilution method; conditions: 10-1, 18 h; outline: as §1
Staphylococcus aureus [24] = assay: Antibacterial activity against methicillin-sensitive Staphylococcus aureus 10-2 after 18 hrs by two fold serial dilution method; conditions: 10-2, 18 h; outline: as §1
Staphylococcus aureus [25] = assay: Antibacterial activity against methicillin-sensitive Staphylococcus aureus 10-3 after 18 hrs by two fold serial dilution method; conditions: 10-3, 18 h; outline: as §1
Staphylococcus aureus [26] = assay: Antibacterial activity against methicillin-sensitive Staphylococcus aureus 10-4 after 18 hrs by two fold serial dilution method; conditions: 10-4, 18 h; outline: as §1
Staphylococcus aureus [27] = assay: Antibacterial activity against methicillin-sensitive Staphylococcus aureus 10-5 after 18 hrs by two fold serial dilution method; conditions: 10-5, 18 h; outline: as §1
Staphylococcus aureus [28] = assay: Antibacterial activity against methicillin-sensitive Staphylococcus aureus 10-6 after 18 hrs by two fold serial dilution method; conditions: 10-6, 18 h; outline: as §1
[29] = tested on: Staphylococcus epidermidis; assay: Antibacterial activity against methicillin-resistant Staphylococcus epidermidis 10-1 after 18 hrs by two fold serial dilution method; conditions: 10-1, 18 h; outline: as §2
[30] = tested on: Staphylococcus epidermidis; assay: Antibacterial activity against methicillin-resistant Staphylococcus epidermidis 10-2 after 18 hrs by two fold serial dilution method; conditions: 10-2, 18 h; outline: as §2
[31] = tested on: Staphylococcus epidermidis; assay: Antibacterial activity against methicillin-sensitive Staphylococcus epidermidis 10-1 after 18 hrs by two fold serial dilution method; conditions: 10-1, 18 h; outline: as §1
[32] = tested on: Staphylococcus epidermidis; assay: Antibacterial activity against methicillin-sensitive Staphylococcus epidermidis 10-2 after 18 hrs by two fold serial dilution method; conditions: 10-2, 18 h; outline: as §1
Streptococcus pneumoniae = assay: Antibacterial activity against Streptococcus pneumoniae 10-1 after 18 hrs by two fold serial dilution method; conditions: 10-1, 18 h; outline: as §1
Enterococcus faecium [33] = assay: Antibacterial activity against Enterococcus faecium 09-2 after 18 hrs by two fold serial dilution method; conditions: 09-2, 18 h; outline: as §1
Enterococcus faecium [34] = assay: Antibacterial activity against Enterococcus faecium 09-3 after 18 hrs by two fold serial dilution method; conditions: 09-3, 18 h; outline: as §1
Enterococcus faecium [35] = assay: Antibacterial activity against Enterococcus faecium 09-4 after 18 hrs by two fold serial dilution method; conditions: 09-4, 18 h; outline: as §1
Enterococcus faecium [36] = assay: Antibacterial activity against Enterococcus faecium 09-5 after 18 hrs by two fold serial dilution method; conditions: 09-5, 18 h; outline: as §1
Enterococcus faecium [37] = assay: Antibacterial activity against Enterococcus faecium 09-6 after 18 hrs by two fold serial dilution method; conditions: 09-6, 18 h; outline: as §1
Enterococcus faecalis [38] = assay: Antibacterial activity against Enterococcus faecalis 09-1 after 18 hrs by two fold serial dilution method; conditions: 09-1, 18 h; outline: as §1
Enterococcus faecalis [39] = assay: Antibacterial activity against Enterococcus faecalis 09-2 after 18 hrs by two fold serial dilution method; conditions: 09-2, 18 h; outline: as §1
Escherichia coli [40] = assay: Antibacterial activity against Escherichia coli ATCC 25922 after 18 hrs by two fold serial dilution method; conditions: ATCC 25922, 18 h; outline: as §1
Escherichia coli [41] = assay: Antibacterial activity against Escherichia coli 09-1 after 18 hrs by two fold serial dilution method; conditions: 09-1, 18 h; outline: as §1
Escherichia coli [42] = assay: Antibacterial activity against Escherichia coli 09-2 after 18 hrs by two fold serial dilution method; conditions: 09-2, 18 h; outline: as §1
Escherichia coli [43] = assay: Antibacterial activity against Escherichia coli 09-3 after 18 hrs by two fold serial dilution method; conditions: 09-3, 18 h; outline: as §1

SMILES: CO/N=C1\CN(c2nc3c(cc2F)c(=O)c(C(=O)O)cn3C2CC2)CC1CN (centres undefined) [GEMIFLOXACIN]
- MIC (Escherichia coli [1]): 16 µg/mL (≈ 41.1 µM)
- MIC (Escherichia coli [2]): 0.25 µg/mL (≈ 0.642 µM)
- MIC (Escherichia coli [3]): 4 µg/mL (≈ 10.3 µM)
- MIC (Klebsiella pneumoniae [4]): 16 µg/mL (≈ 41.1 µM)
- MIC (Klebsiella pneumoniae [5]): 0.015 µg/mL (≈ 0.0385 µM)
- MIC (Klebsiella pneumoniae [6]): 0.5 µg/mL (≈ 1.28 µM)
- MIC (Pseudomonas aeruginosa [7]): 0.5 µg/mL (≈ 1.28 µM)
- MIC (Pseudomonas aeruginosa [8]): 0.25 µg/mL (≈ 0.642 µM)
- MIC (Pseudomonas aeruginosa [9]): 16 µg/mL (≈ 41.1 µM)
- MIC (Pseudomonas aeruginosa [10]): 2 µg/mL (≈ 5.14 µM)
- MIC [11]: 4 µg/mL (≈ 10.3 µM)
- ED50 (Staphylococcus aureus [12]): 14.9 mg/kg
- ED50 [13]: 24 mg/kg
- ED50 (Escherichia coli [14]): 6.86 mg/kg
- ED50 (Klebsiella pneumoniae [15]): 108 mg/kg
- ED50 (Pseudomonas aeruginosa [16]): 129 mg/kg
- MIC (Enterococcus faecium [17]): 16 µg/mL (≈ 41.1 µM)
- MIC (Staphylococcus aureus [18]): 0.008 µg/mL (≈ 0.0205 µM)
- MIC (Staphylococcus aureus [19]): 16 µg/mL (≈ 41.1 µM)
- MIC (Staphylococcus aureus [20]): 0.5 µg/mL (≈ 1.28 µM)
- MIC (Staphylococcus aureus [21]): 16 µg/mL (≈ 41.1 µM)
- MIC (Staphylococcus aureus [22]): 16 µg/mL (≈ 41.1 µM)
- MIC (Staphylococcus aureus [23]): 0.008 µg/mL (≈ 0.0205 µM)
- MIC (Staphylococcus aureus [24]): 2 µg/mL (≈ 5.14 µM)
- MIC (Staphylococcus aureus [25]): 0.06 µg/mL (≈ 0.154 µM)
- MIC (Staphylococcus aureus [26]): 0.015 µg/mL (≈ 0.0385 µM)
- MIC (Staphylococcus aureus [27]): 0.5 µg/mL (≈ 1.28 µM)
- MIC (Staphylococcus aureus [28]): 0.008 µg/mL (≈ 0.0205 µM)
- MIC [29]: 0.25 µg/mL (≈ 0.642 µM)
- MIC [30]: 0.5 µg/mL (≈ 1.28 µM)
- MIC [31]: 2 µg/mL (≈ 5.14 µM)
- MIC [32]: 16 µg/mL (≈ 41.1 µM)
- MIC (Streptococcus pneumoniae): 0.015 µg/mL (≈ 0.0385 µM)
- MIC (Enterococcus faecium [33]): 16 µg/mL (≈ 41.1 µM)
- MIC (Enterococcus faecium [34]): 4 µg/mL (≈ 10.3 µM)
- MIC (Enterococcus faecium [35]): 0.03 µg/mL (≈ 0.077 µM)
- MIC (Enterococcus faecium [36]): 16 µg/mL (≈ 41.1 µM)
- MIC (Enterococcus faecium [37]): 0.03 µg/mL (≈ 0.077 µM)
- MIC (Enterococcus faecalis [38]): 2 µg/mL (≈ 5.14 µM)
- MIC (Enterococcus faecalis [39]): 4 µg/mL (≈ 10.3 µM)
- MIC (Escherichia coli [40]): 0.008 µg/mL (≈ 0.0205 µM)
- MIC (Escherichia coli [41]): 16 µg/mL (≈ 41.1 µM)
- MIC (Escherichia coli [42]): 32 µg/mL (≈ 82.2 µM)
- MIC (Escherichia coli [43]): 16 µg/mL (≈ 41.1 µM)
